The source of these data is ChEMBL document CHEMBL2311339, “Identification of GZD824 as an orally bioavailable inhibitor that targets phosphorylated and nonphosphorylated breakpoint cluster region-Abelson (Bcr-Abl) kinase and overcomes clinically acquired mutation-induced resistance against imatinib” (J Med Chem, 2013).

Calls of active or inactive are those of the source. The calls are words filed in the database; no cut-off is given here.

Broadly, the IC50 is the concentration needed to halve the response being measured. By Kd is commonly meant the concentration at which binding is half-saturated. A high value points to weaker binding. The AUC(0-t) is the area under the concentration-time curve up to a stated or last time point. Low values mean low exposure, high ones high exposure.

One data set can be described thus: cells. Conditions: Mus musculus, BaF3, 72 h.
For another data set, the target named is Cytochrome P450 2E1 (Homo sapiens, UniProt P05181). The experiment in a line: Inhibition of human recombinant CYP2E1 at 30 uM after 30 mins. In kind it is ADME. Conditions: recombinant enzyme, 0.5 h.
Sequence of Cytochrome P450 2E1 (P05181 whole entry): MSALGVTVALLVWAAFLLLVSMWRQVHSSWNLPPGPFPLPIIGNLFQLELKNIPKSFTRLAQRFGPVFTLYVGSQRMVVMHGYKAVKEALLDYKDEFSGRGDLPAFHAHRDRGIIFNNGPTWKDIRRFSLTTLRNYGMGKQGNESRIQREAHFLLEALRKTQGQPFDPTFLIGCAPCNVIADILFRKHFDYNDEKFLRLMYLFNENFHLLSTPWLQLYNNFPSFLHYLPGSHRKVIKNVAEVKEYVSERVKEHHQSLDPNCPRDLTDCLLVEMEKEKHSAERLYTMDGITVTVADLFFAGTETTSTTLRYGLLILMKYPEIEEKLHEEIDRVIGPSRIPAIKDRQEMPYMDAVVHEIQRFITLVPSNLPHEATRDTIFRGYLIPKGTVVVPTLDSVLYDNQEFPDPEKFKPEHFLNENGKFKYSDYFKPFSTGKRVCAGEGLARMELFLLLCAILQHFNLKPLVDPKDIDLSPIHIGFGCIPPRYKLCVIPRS
For data set [1], the target named is Serine/threonine-protein kinase B-raf (Homo sapiens) (UniProt P15056). The experiment in a line: Binding affinity to BRAF (unknown origin) at 10 nM after 2 hrs by FRET assay.
Sequence of Serine/threonine-protein kinase B-raf (Homo sapiens) (P15056 whole entry): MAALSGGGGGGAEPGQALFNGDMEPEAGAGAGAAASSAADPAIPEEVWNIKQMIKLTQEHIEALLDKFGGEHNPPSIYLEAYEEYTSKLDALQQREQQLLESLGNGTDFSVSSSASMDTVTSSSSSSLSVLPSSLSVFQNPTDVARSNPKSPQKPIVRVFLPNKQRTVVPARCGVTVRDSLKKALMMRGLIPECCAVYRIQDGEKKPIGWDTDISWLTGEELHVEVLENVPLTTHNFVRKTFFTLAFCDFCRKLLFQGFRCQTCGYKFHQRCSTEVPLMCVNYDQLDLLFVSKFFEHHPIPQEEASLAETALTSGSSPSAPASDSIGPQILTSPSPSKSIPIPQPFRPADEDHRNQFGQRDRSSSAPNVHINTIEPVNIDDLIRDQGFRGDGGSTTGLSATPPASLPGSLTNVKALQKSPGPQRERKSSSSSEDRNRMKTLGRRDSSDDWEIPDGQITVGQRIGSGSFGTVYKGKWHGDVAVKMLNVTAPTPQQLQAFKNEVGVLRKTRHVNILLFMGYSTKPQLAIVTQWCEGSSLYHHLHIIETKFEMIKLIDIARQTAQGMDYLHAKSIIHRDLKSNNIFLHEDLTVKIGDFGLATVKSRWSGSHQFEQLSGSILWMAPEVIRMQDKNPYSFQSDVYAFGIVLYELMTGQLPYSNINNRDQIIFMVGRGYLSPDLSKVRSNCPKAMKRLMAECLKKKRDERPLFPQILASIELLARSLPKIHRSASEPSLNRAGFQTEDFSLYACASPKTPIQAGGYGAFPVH
The nature of data set [2]: Antitumor activity against mouse BA/F3 cells expressing BCR-ABL T315I mutant allografted in SCID mouse assessed as increase in median survival at 20 mg/kg/day, po qd for 10 days. In kind it is functional, BaF3. The essentials:
(§1)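 Ba/F3 Bcr-Abl T315I cells stably carrying firefly luciferase, in saline, were injected i.v. into SCID nude mice (2 × 10^6 cells/0.1 mL). Imaging began 5−7 days later: i.p. D-luciferin, halothane anaesthesia, images after 5 min. Mice were randomised by signal and dosed by oral gavage once daily for 10 days (5, 10, 20 mg/kg/day; imatinib 100 mg/kg; vehicle). Luminescence was quantified; survival by Kaplan−Meier with log-rank test.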

The subject of the next data set is U-937. Description: Cytotoxicity against human U937 cells […] assessed as growth inhibition after 72 hrs by CCK-8 assay. In kind it is functional, cell-based. Conditions: U-937, 72 h. The essentials:
(§2)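 Log-phase human leukemia cells were seeded at about 3000 cells/well and treated 24 h later for 72 h. CCK-8 was then incubated with the cells for 3 h and read as OD450 − OD650. Viability was normalized to vehicle wells and cell-free blanks, and IC50 taken as the mean of three experiments.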

Another data set relates to K562. Description: Cytotoxicity against human K562 cells expressing BCR-ABL assessed as growth inhibition after 72 hrs by CCK-8 assay. The data set is classed as functional, cell-based. Conditions: K562, 72 h. A digest of the protocol: as §2
In general terms: Tetrazolium dyes change colour on reduction, which living cells bring about.

Data set [3] addresses Platelet-derived growth factor receptor alpha (Homo sapiens) (UniProt P16234). Description: Binding affinity to PDGFRalpha (unknown origin) at 10 nM after 2 hrs by FRET assay.
Another data set concerns BaF3. The experiment in a line: Antitumor activity against mouse BA/F3 cells expressing BCR-ABL T315I mutant allografted in SCID mouse assessed as complete suppression of cell proliferation at 20 mg/kg/day, po qd for 10 days. The data set is classed as functional, organism-based. A digest of the protocol: as §1
Data set [4] can be described thus: Cytotoxicity against mouse BA/F3 cells expressing BCR-ABL Y253H mutant assessed as growth inhibition after 72 hrs by CCK-8 assay. Conditions: BaF3, 72 h.
Data set [5] in a line: Plasma concentration in rat after 12 hrs. In kind it is ADME. A digest of the protocol:
(§3)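 Bismesylate salt given to rats as a single iv dose of 5 mg/kg or a single oral dose of 25 mg/kg. Plasma drug levels were followed over time to derive the PK parameters. The 12 h and 24 h plasma levels come from the oral 25 mg/kg dose.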

Data set [6] concerns the target Fibroblast growth factor receptor (Homo sapiens) (UniProt P22607+P11362+P22455+P21802). Description: Binding affinity to FGFR (unknown origin) at 10 nM after 2 hrs by FRET assay. The data set is classed as protein assay.
Data set [7] is described as follows: Cytotoxicity against mouse BA/F3 cells expressing BCR-ABL F317L mutant assessed as growth inhibition after 72 hrs by CCK-8 assay. Conditions: BaF3, 72 h.
Data set [8] concerns the target Tyrosine-protein kinase ABL1 (Homo sapiens, UniProt P00519). Description: Binding affinity to phosphorylated wild type ABL1 (unknown origin) after 1 hr.
The nature of data set [9]: AUC (0 to t) in rat at 25 mg/kg, po. The data set is classed as ADME, organism-based. Further details: dose 25 mg/kg, route oral. Conditions: plasma. The essentials:
as §3

Sequence of Platelet-derived growth factor receptor alpha (Homo sapiens) (P16234 whole entry): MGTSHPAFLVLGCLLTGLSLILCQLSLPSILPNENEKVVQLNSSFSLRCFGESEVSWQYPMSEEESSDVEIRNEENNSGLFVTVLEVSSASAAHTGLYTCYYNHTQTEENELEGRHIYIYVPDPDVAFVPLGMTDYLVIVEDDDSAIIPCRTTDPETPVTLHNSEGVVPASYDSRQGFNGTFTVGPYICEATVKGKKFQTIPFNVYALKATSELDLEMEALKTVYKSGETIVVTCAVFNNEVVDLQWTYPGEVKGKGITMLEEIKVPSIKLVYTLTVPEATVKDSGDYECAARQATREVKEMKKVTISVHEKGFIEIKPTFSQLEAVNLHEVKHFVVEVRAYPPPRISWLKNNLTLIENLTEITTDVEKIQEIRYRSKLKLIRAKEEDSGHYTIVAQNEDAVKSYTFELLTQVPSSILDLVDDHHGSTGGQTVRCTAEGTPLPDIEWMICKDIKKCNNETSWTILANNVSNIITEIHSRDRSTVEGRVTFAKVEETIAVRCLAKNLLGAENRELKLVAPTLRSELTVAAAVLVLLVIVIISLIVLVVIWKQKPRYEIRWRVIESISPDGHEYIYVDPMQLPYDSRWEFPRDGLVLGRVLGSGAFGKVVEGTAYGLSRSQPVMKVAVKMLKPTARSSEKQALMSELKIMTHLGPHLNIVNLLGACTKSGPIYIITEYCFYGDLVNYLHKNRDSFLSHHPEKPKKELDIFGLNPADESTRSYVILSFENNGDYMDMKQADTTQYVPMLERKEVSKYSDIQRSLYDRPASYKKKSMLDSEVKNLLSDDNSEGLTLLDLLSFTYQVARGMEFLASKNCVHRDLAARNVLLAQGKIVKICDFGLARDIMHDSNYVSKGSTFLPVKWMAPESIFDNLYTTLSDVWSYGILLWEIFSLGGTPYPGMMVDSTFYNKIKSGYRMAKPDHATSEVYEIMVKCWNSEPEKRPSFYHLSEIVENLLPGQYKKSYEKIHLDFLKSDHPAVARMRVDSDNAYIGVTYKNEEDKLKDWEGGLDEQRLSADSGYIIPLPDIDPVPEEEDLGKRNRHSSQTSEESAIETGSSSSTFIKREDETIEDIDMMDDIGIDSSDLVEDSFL
Sequence of Tyrosine-protein kinase ABL1 (P00519 whole entry): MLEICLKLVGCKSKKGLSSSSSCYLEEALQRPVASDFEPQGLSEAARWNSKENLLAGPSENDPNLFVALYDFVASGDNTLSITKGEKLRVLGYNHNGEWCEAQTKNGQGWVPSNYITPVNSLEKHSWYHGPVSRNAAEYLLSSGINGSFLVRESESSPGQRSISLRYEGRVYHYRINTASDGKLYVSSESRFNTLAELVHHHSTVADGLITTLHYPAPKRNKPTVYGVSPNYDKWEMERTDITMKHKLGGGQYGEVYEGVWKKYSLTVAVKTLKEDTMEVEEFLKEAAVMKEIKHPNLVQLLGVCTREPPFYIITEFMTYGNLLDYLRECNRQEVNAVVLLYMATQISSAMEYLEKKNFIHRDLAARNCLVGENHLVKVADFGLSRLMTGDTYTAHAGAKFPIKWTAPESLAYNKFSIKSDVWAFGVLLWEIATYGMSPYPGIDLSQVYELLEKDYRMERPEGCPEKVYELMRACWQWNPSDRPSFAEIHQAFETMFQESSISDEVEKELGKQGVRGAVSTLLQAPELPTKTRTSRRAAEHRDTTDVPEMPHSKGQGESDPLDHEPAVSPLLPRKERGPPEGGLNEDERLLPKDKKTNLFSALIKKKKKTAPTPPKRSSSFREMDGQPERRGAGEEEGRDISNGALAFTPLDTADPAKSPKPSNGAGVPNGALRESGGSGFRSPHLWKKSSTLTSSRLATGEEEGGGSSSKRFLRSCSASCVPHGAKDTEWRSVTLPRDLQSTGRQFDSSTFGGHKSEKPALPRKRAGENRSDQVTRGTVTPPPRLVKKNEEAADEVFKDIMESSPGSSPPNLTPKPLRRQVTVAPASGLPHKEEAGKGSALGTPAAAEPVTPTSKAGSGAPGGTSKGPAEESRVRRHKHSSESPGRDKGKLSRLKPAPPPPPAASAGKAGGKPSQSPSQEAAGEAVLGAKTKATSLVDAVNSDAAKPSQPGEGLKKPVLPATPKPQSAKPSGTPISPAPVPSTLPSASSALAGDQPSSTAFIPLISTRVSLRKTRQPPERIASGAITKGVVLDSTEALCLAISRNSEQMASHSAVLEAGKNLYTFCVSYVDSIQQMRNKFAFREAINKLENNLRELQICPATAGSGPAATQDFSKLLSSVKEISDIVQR

Turning to `Cc1ccc(C(=O)Nc2ccc(CN3CCN(C)CC3)c(C(F)(F)F)c2)cc1C#Cc1cnc2[nH]ncc2c1` [OLVEREMBATINIB], the concentration for half-maximal inhibition (IC50) in the data set “cells” is 6 nM; with U-937, 390 nM; in the data set with K562, 0.2 nM; in data set [4] it was 3 nM; in data set [7] it was 2.7 nM. In addition, on Cytochrome P450 2E1, the “inhibition (INH)” value was “Not Active”. Besides, the outcome in [1], in data set [3] and in data set [6] was inactive. Besides, the Survival in [2] worked out at 31.9 days. In addition, in the data set on BaF3, the outcome was Active. The same molecule had a concentration at 12 h in data set [5] of 270 nM. Besides, the Kd in [8] worked out at 0.34 nM. Moreover, the AUC(0-t) in data set [9] came to 6700 ng·h/mL.
